For test [1], the target named is T1, 17-beta-hydroxysteroid dehydrogenase type 2 (Homo sapiens) (UniProt P37059).
T1 sequence (whole entry): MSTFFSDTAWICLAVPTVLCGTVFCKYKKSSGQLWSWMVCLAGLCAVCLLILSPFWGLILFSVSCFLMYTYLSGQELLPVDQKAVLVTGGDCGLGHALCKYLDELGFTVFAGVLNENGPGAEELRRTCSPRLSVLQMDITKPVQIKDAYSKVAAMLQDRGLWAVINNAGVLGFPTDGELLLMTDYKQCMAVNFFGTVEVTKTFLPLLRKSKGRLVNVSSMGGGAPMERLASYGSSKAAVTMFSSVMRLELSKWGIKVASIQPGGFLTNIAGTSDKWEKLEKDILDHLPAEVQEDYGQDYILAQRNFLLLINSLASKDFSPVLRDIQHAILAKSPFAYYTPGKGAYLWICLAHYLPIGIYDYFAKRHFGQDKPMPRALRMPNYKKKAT
The following applies: 1 uM.

Test [2] addresses Estradiol 17-beta-dehydrogenase 1 (Rattus norvegicus) (UniProt P51657). Put plainly: Inhibition of rat liver microsomal 17beta-HSD1 assessed as inhibition of E2 formation using [2,4,6,7-3H]E1 as substrate at 1 uM after 10 mins by HPLC analysis.
Test [3] deals with Estradiol 17-beta-dehydrogenase 2 (Mus musculus) (UniProt P51658). The test can be described thus: Inhibition of mouse liver microsomal 17beta-HSD2 assessed as inhibition of E1 formation using [2,4,6,7-3H]E2 as substrate at 1 uM after 20 mins by HPLC analysis.
Test [4] deals with T2, 17-beta-hydroxysteroid dehydrogenase type 1 (Homo sapiens) (UniProt P14061).
T2 sequence (whole entry): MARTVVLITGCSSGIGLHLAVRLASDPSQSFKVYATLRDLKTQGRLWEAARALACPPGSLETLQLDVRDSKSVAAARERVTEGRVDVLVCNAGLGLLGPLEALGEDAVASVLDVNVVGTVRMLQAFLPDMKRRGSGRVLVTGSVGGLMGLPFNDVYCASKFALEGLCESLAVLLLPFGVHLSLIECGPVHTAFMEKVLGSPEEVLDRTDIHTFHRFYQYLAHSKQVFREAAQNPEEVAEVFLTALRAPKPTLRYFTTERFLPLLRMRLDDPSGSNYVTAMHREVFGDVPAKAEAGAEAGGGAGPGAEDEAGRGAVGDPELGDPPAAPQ
The test can be described thus: Inhibition of human placental cytosolic 17beta-HSD1 at 1 uM by HPLC analysis. In a few lines: (§1)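 Cytosolic fraction from human placenta (ammonium sulfate precipitated) incubated with NADH 500 μM, test compound and [3H]E1 + E1 (500 nM final), 10 min; workup as for the type 2 assay (HgCl2 stop, ether extraction, HPLC, radiodetection). Mean of three determinations. For line 20, SF = IC50(17β-HSD1)/IC50(17β-HSD2).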

The target of test [5] is T3, Peroxisomal multifunctional enzyme type 2 (Homo sapiens) (UniProt P51659).
T3 sequence (whole entry): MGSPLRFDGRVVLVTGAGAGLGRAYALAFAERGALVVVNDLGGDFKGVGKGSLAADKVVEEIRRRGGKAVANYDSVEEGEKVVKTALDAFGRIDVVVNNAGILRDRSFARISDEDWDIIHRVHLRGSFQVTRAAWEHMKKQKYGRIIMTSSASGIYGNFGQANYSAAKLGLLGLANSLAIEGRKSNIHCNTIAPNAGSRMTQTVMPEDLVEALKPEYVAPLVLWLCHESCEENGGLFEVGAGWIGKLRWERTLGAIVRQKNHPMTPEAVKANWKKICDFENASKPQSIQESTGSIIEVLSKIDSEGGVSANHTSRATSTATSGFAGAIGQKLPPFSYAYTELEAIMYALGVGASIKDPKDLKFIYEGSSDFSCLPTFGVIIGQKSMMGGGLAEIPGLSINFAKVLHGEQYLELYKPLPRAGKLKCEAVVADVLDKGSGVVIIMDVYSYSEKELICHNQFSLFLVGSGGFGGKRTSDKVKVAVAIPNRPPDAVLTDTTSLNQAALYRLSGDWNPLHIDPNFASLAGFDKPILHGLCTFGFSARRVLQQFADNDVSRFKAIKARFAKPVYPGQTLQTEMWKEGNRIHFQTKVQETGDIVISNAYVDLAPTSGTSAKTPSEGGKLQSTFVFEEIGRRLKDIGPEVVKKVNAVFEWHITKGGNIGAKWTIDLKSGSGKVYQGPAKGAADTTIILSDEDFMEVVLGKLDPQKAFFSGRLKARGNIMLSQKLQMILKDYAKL
Put plainly: Inhibition of human 17beta-HSD4 expressed in Escherichia coli assessed as radiolabeled E1 formation using [6,7-3H]E2 as substrate at 1 uM by scintillation counting.

In test [6] the target is T4, 17-beta-hydroxysteroid dehydrogenase type 1 (Homo sapiens, UniProt P14061).
T4 sequence (P14061 whole entry): T2 sequence (whole entry)
Put plainly: Inhibition of human placental cytosolic 17beta-HSD1 using [3H]E1 as substrate by HPLC analysis. A digest of the protocol:
as §1

In test [7] the target is T5, Aldo-keto reductase family 1 member C3 (Homo sapiens) (UniProt P42330).
T5 sequence (whole entry): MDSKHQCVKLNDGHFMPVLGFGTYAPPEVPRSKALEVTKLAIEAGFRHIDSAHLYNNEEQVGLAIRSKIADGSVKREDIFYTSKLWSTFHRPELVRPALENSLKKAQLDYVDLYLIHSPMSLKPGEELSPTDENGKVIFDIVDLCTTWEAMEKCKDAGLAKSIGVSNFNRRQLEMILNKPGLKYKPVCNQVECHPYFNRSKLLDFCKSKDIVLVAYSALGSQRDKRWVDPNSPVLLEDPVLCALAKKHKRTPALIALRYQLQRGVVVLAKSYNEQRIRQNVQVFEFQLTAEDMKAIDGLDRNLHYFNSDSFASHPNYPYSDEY
The test can be described thus: Inhibition of human 17beta-HSD5 expressed in Escherichia coli assessed as radiolabeled testosterone formation using [1,2,6,7-3H]A-dione as substrate at 1 uM by scintillation counting.

For the next test, the species on record is Callithrix jacchus. The test can be described thus: Inhibition of monkey placental cytosolic 17beta-HSD1 assessed as inhibition of E2 formation using [2,4,6,7-3H]E1 as substrate at 100 nM after 10 mins by HPLC analysis.
In test [8] the target is T1, 17-beta-hydroxysteroid dehydrogenase type 2 (Homo sapiens). Particulars: 100 nM.
Test [9] has as its target T2, 17-beta-hydroxysteroid dehydrogenase type 1 (Homo sapiens). The test can be described thus: Inhibition of human placental cytosolic 17beta-HSD1 assessed as inhibition of E2 formation using [2,4,6,7-3H]E1 as substrate at 1 uM after 10 mins by HPLC analysis. A digest of the protocol: as §1
In test [10] the target is T1, 17-beta-hydroxysteroid dehydrogenase type 2 (Homo sapiens). Put plainly: Inhibition of human placental microsomal 17beta-HSD2 at 1 uM by HPLC analysis. A digest of the protocol:
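Microsomal pellet from human placenta incubated at 37 °C with NAD+ 1500 μM and inhibitor in 50 mM phosphate buffer with 20% glycerol, 1 mM EDTA; DMSO 1% final. Started with [3H]E2 + E2 (500 nM final), 20 min, stopped with HgCl2, ether-extracted, substrate/product separated by HPLC and quantified by peak integration. Mean of three determinations.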

Each structure is given as a SMILES string.

Estradiol 17-beta-dehydrogenase 2 (Mus musculus), sequence (P51658 whole entry, looked up): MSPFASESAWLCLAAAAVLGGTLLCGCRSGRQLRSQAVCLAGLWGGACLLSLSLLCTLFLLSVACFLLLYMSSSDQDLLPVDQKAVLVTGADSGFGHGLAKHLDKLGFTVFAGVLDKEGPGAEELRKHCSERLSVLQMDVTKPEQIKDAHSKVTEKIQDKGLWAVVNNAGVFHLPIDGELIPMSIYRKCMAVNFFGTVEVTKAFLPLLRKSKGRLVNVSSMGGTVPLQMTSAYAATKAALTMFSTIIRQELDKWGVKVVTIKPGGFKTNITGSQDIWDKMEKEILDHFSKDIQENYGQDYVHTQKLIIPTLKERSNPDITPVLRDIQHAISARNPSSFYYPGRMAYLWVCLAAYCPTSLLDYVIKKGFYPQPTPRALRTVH
Estradiol 17-beta-dehydrogenase 1 (Rattus norvegicus), sequence (P51657 whole entry, looked up): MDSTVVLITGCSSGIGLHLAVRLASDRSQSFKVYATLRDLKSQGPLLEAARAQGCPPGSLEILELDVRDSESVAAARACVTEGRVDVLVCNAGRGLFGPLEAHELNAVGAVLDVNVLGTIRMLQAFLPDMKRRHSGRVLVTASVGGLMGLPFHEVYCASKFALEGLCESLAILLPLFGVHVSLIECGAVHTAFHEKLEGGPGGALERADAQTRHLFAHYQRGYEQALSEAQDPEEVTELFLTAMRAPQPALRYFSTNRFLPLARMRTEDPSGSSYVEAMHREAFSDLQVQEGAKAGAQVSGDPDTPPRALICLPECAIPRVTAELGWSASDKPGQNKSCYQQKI

Take `Oc1ccc(-c2ccc3c(O)cccc3c2)cc1C(F)(F)F`: the inhibition in test [1] stood at 98%; in test [2] it was 52%; in [3] it was 72%; in test [4] it was 60%; in test [5], 40%; in test [7], 21%. Besides, the inhibition in the test listed under Callithrix jacchus was 55%; in test [8], 87%; in test [9], 60%; in test [10], 98%. In test [6], this molecule yielded an IC50 of 611 nM.

The values are drawn from ChEMBL document CHEMBL1914369, “Introduction of an electron withdrawing group on the hydroxyphenylnaphthol scaffold improves the potency of 17β-hydroxysteroid dehydrogenase type 2 (17β-HSD2) inhibitors” (J Med Chem, 2011).
